The text below walks through data of ChEMBL document CHEMBL1132696, “Design of antineoplastic agents based on the "2-phenylnaphthalene-type" structural pattern. 4. Synthesis and biological activity of 2-chloro-3-(substituted phenoxy)-1, 4-naphthoquinones and related 5,8-dihydroxy-1,4-naphthoquinones” (J Med Chem, 1999).

One experiment deals with HL-60. Kind of experiment: Cytotoxicity in HL-60 (human leukemia) cell line. It counts as functional, cell-based.
The next experiment concerns NCI. Kind of experiment: Complete inhibition of cell growth of 60-human tumor cell line detected by National Cancer Institute. Conditions: read-out: Log IC50 (converted). It counts as functional, cell-based. A digest of the protocol: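 National Cancer Institute preclinical 60 human tumour cell line drug discovery screen. Read-out is the log IC₅₀ (M) at which complete inhibition of cell growth is detected in at least one cell line. Scored qualitatively: +++ at -7.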

Another experiment concerns SCLC. In words: Cytotoxicity in SCLC (human lung carcinoma) cell line. Type of experiment: functional, cell-based.
The target of experiment [1] is DNA topoisomerase II (Homo sapiens) (UniProt P11388+Q02880). Kind of experiment: Relative activity to induce mammalian DNA topoisomerase II-mediated DNA cleavage. It counts as functional.

Some results are limits rather than exact numbers.

Regarding `O=C1c2oc3cc(O)cc(O)c3c2C(=O)c2c(O)ccc(O)c21`, the IC50 in the experiment on HL-60 came to 0.39 µM; in the experiment with SCLC, 1.5 µM. Besides, the concentration for complete growth inhibition in the experiment on NCI is 100 nM. The compound further yielded an Activity in experiment [1] of 2000.

`Cc1ccc[n+](C2=C([O-])C(=O)c3c(O)ccc(O)c3C2=O)c1`: the IC50 is 30 µM in the experiment on HL-60 and above 10 µM in the experiment with SCLC. This compound also displayed an Activity in experiment [1] of 0.5.

Turning to `O=C1C(Cl)=C(Oc2cccc(O)c2)C(=O)c2c(O)ccc(O)c21`, the IC50 in the experiment on HL-60 was 0.16 µM; in the experiment on SCLC, 0.45 µM. Moreover, in the experiment on NCI, the concentration for complete growth inhibition is 1000 nM. Also, the Activity in experiment [1] came to 100.

On to `COc1cc(OC)cc(OC2=C(Cl)C(=O)c3c(OC(C)=O)ccc(OC(C)=O)c3C2=O)c1`, for which the IC50 with HL-60 came to 0.5 µM; in the experiment with SCLC, 1.1 µM. The concentration for complete growth inhibition with NCI was 1000 nM. In addition, the Activity in experiment [1] was 50.

As for `O=C1C=CC(=O)c2c(O)c(Cl)c(Cl)c(O)c21`, the results for the IC50 in the experiment on HL-60 and with SCLC were 0.049 µM and 0.3 µM, respectively.

On to `O=C1C=CC(=O)c2c(O)c(Oc3ccccc3)c(Oc3ccccc3)c(O)c21`, for which the IC50 in the experiment with HL-60 is 0.13 µM; in the experiment on SCLC it was 0.1 µM. Moreover, the concentration for complete growth inhibition in the experiment with NCI is 100 nM. In experiment [1], this compound registered an Activity of 500.

For `COc1ccc(OC)c2c1C(=O)C(Cl)=C(Cl)C2=O`, the IC50 in the experiment with HL-60 amounted to 0.22 µM; in the experiment with SCLC, 1 µM. Moreover, in experiment [1], the Activity worked out at 200.

On to `O=C1C(Cl)=C(Oc2cc(O)cc(O)c2)C(=O)c2c(O)ccc(O)c21`, for which the IC50 in the experiment with HL-60 was found to be 0.25 µM; in the experiment with SCLC, 0.5 µM. In addition, the concentration for complete growth inhibition in the experiment with NCI was 1000 nM. The compound also came in with an Activity in experiment [1] of 200.

`COc1cc(OC)c2c3c(oc2c1)C(=O)c1c(OC)ccc(OC)c1C3=O`: the IC50 was 128 µM in the experiment with HL-60 and above 10 µM in the experiment on SCLC. Besides, the concentration for complete growth inhibition in the experiment on NCI is 10000 nM. This compound also showed an Activity in experiment [1] of 2.

For the compound `COc1cccc(OC2=C(Cl)C(=O)c3c(O)ccc(O)c3C2=O)c1`, the results for the IC50 in the experiment on HL-60 and in the experiment with SCLC were 0.2 µM and 0.5 µM, respectively. Also, the concentration for complete growth inhibition with NCI is 1000 nM. Further, the Activity in experiment [1] was 800.

Regarding `O=C1C=CC(=O)c2c(O)c(Oc3ccccc3)c(Cl)c(O)c21`, the concentration for half-maximal inhibition (IC50) with HL-60 came out at 0.22 µM; in the experiment on SCLC it was 0.25 µM. In the experiment with NCI, the concentration for complete growth inhibition was 100 nM. Further, the Activity in experiment [1] was determined as 4000.

Take `COc1ccc(OC)c2c1C(=O)C(Cl)=C(Oc1cccc(O)c1)C2=O`: the IC50 stood at 0.067 µM in the experiment with HL-60 and 0.3 µM in the experiment on SCLC. Also, the concentration for complete growth inhibition with NCI was 1000 nM. The Activity in experiment [1] was 10.

Take `COc1cccc(OC2=C(Cl)C(=O)c3c(OC(C)=O)ccc(OC(C)=O)c3C2=O)c1`: the IC50 in the experiment on HL-60 worked out at 0.2 µM; in the experiment on SCLC it was 5 µM. Further, the concentration for complete growth inhibition with NCI is 1000 nM. For the same compound, the Activity in experiment [1] is 200.

On to `O=C1c2ccccc2C(=O)c2c1oc1cc(O)cc(O)c21`, for which the concentration for complete growth inhibition in the experiment on NCI was 1000 nM. The compound further showed an IC50 in the experiment with SCLC of 1.03 µM. Also, the Activity in experiment [1] was above 100000.

As to `COc1cccc(OC2=C(Cl)C(=O)c3c(OC)ccc(OC)c3C2=O)c1`, the IC50 was found to be 0.44 µM in the experiment with HL-60 and 2 µM in the experiment on SCLC. In addition, the concentration for complete growth inhibition in the experiment on NCI was 1000 nM. The Activity in experiment [1] is 20.

Take `COc1cccc(OC2=C(Oc3cccc(OC)c3)C(=O)c3c(OC)ccc(OC)c3C2=O)c1`: the figures for the IC50 with HL-60 and with SCLC were 0.16 µM and 1 µM, respectively. Moreover, in the experiment with NCI, the concentration for complete growth inhibition was 100 nM. This compound showed an Activity in experiment [1] of 0.

`COc1c(Cl)c(Cl)c(OC)c2c1C(=O)C=CC2=O`: the 50% inhibitory concentration (IC50) in the experiment on HL-60 was 1 µM; with SCLC, 0.75 µM. The compound also returned an Activity in experiment [1] of 10.

Regarding `COc1cc(OC)cc(OC2=C(Cl)C(=O)c3c(O)ccc(O)c3C2=O)c1`, the IC50 in the experiment with HL-60 was 0.07 µM; with SCLC, 0.75 µM. Moreover, in the experiment with NCI, the concentration for complete growth inhibition is 1000 nM. This compound also returned an Activity in experiment [1] of 50.

Take `COc1cc(OC)cc(OC2=C(Cl)C(=O)c3c(OC)ccc(OC)c3C2=O)c1`: the IC50 with HL-60 turned out to be 0.12 µM; in the experiment on SCLC, 2 µM. Further, the concentration for complete growth inhibition with NCI was 1000 nM. The same compound gave an Activity in experiment [1] of 100.

As to `COc1ccc2c3c(oc2c1)C(=O)c1c(OC)ccc(OC)c1C3=O`, the IC50 in the experiment with HL-60 was determined as 14.5 µM; in the experiment on SCLC, 1 µM. In experiment [1], this compound displayed an Activity of 2.
